This is a sample that favours compounds with a hit; in the whole collection about 2.4% have one here.
LMPTP inh: blocks human LMPTP phosphatase. inhibition, % at 20 µM. recombinant LMPTP-A, OMFP fluorogenic substrate, fluorescence intensity. P24666. 360,000 compounds, 0.22% hits;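 active = compounds that cut the enzyme signal by at least half of the control window in the single-dose screen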;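 note: plate controls were DMSO wells with enzyme plus substrate for no effect and substrate without enzyme for full effect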
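Test system – LMPTP-A phosphatase enzyme · Quantity – 0.625 nM LMPTP-A final · Reagent – OMFP substrate, 400 µM final · Dosing – one test concentration per compound, 20 µM, with 3% DMSO overall · Timing – 50 min enzyme reaction at room temperature, protected from light · Detection – fluorescence intensity · Controls – substrate-only low control, DMSO enzyme-plus-substrate high control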
STEP block: blocks human striatal-enriched tyrosine phosphatase. 360,000 compounds, 0.25% hits. recombinant STEP, OMFP fluorogenic substrate, fluorescence. inhibition, % at 20 µM. AID 588621. P54829;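 active = inhibition at 20 µM, scaled per plate between control wells, above about 37%, limit read from the data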;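 note: 0% = DMSO with enzyme and substrate and 100% = substrate only without enzyme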
Target sequence (P54829 whole entry, looked up): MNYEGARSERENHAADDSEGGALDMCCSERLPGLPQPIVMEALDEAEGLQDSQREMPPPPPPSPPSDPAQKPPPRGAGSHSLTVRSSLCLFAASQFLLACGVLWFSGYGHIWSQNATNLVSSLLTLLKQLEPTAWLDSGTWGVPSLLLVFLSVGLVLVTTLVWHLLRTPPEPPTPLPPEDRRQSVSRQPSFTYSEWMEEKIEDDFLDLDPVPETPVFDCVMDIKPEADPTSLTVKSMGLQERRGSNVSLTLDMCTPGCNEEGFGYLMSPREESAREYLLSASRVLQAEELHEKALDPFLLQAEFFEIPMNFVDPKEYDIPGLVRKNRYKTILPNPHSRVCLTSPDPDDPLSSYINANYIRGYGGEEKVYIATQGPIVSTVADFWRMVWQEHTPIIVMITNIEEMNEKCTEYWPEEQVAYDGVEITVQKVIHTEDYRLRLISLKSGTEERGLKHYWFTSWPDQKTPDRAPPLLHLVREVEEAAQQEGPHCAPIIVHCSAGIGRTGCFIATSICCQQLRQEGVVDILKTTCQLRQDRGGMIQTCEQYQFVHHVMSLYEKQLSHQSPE
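System: STEP phosphatase, cell-free reaction; Buffer or medium: Bis-Tris pH 6.0 buffer with DTT, detergent; Incubation: 20 min at room temperature, dark; Measured by: fluorescence, 480/540 nm.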
NadD inh: blocks S. aureus nicotinate mononucleotide adenylyltransferase. purified NadD enzyme, colorimetric absorbance read-out. inhibition, % at 20 µM. 360,000 compounds, 0.78% hits; in the data active = inhibition above about 26%
SUMO1 PPI mod: alters human SUMO1 binding to SIM partners. P63165. SUMO1 binding to a labelled peptide, TR-FRET, 1 h. inhibition, % at 20 µM. 360,000 compounds, 0.33% hits; in the data active = inhibition above about 37%
Target sequence (P63165 whole entry, looked up): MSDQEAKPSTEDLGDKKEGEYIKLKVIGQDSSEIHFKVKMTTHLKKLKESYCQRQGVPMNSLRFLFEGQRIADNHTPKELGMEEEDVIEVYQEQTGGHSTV
DNMT1 block: blocks human DNA methyltransferase DNMT1; DNMT1 molecular beacon, Hinp1I cleavage, fluorescence; inhibition (reported as % activation of signal), % at 10 µM; 360,000 compounds, 0.83% hits; in the data active = inhibition above about 50%
Scp-1 inhibitor: inhibitors of human Scp-1 phosphatase; Q9GZU7; Recombinant Scp1, phosphopeptide, malachite green phosphate absorbance; inhibition, % at 20 µM; 340,000 compounds, 0.88% hits;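 active = inhibition above about 50% at 20 µM, limit read from the data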;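 note: plate controls were DMSO wells with enzyme for no effect and wells lacking enzyme for full effect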
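Material – SCP-1 phosphatase catalytic domain, residues 76-261 · Buffer or medium – Acidic Tris acetate buffer with magnesium and detergent · Also added – Phospho 17-mer peptide substrate · Compound – single 20 µM dose, 1% DMSO · Times – 45 min room-temperature reaction, 5 min colour, 30 min stabiliser · Technique – Phosphate-binding colour reagent, absorbance read at 630 nm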
DNMT1 inh conf: DNMT1 inhibition confirmation, single concentration; AID 602385; shares compounds with DNMT1 block; 2,300 compounds, 8% hits; inhibition, % at 10 µM; DNMT1 molecular beacon HinP1I cleavage, fluorescence;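 active = average inhibition of at least 30% in the single-concentration confirmation test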
Beacon interf: beacon fluorescence artifact counter-screen; shares compounds with DNMT1 block; DNMT1 molecular beacon spectral interference counterscreen, fluorescence 485/520; activation (fluorescence interference), % at 10 µM; 2,300 compounds, 1% hits;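 active = activation of at least 30% at 10 µM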;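 note: DNMT1 catalytic domain with a HinP1I cleavage step and a FAM/dabcyl DNA beacon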
Numbers without * were called inactive; / = no result shown.

SMILES | LMPTP inh | STEP block | NadD inh | SUMO1 PPI mod | DNMT1 block | Scp-1 inhibitor | DNMT1 inh conf | Beacon interf
[O-][n+]1c(/C=C/c2ccccc2)ccc2ccccc21 | 0 | 1 | 1 | 1 | 11 | -4 | / | /
CCc1nc(N=Nc2c(O)[nH]c3ccccc23)c2c3c(sc2n1)CCC3 | 0 | 1 | 3 | -3 | 64* | 4 | 2 | -4
O=C1N=C(N2CCOCC2)SC1=Cc1ccco1 | -1 | -2 | 2 | -16 | 81* | -1 | 4 | 5
CCCC[C@@H]1CNC(=O)C(=O)N1CCCCC1CCCCC1 | -1 | / | 6 | 7 | / | / | / | /
O=C1C(=O)N(CCN2CCOCC2)C(c2cccc(Cl)c2)/C1=C(\O)c1ccc2c(c1)OCCO2 (stereo unspecified) | 0 | 2 | 10 | -4 | -4 | -1 | / | /
CCOc1ccc(CCN2C(=O)C(=O)N([C@@H](CC(C)C)CN3CCC[C@@H]3CN3C(=O)C(=O)NC[C@@H]3Cc3ccccc3)C[C@@H]2CC(C)C)cc1 | 1 | 1 | 14 | 6 | 5 | 10 | / | /
O=C(CNc1ccc2ccccc2c1)N/N=C/c1ccc(OC(=O)/C=C/c2ccco2)cc1 | 2 | -1 | 25 | -10 | -14 | 5 | / | /
CCOc1ccc(OCc2ccc(C(=O)NC(C)(C)C)o2)cc1 | -1 | 3 | -3 | 0 | 49 | 6 | 9 | 2
O=C(Cc1c(F)cccc1Cl)NCC(=O)OCc1ccccc1 | 0 | 1 | -4 | 1 | -8 | -11 | / | /
CN(Cc1ccccc1)C(=O)COC(=O)c1cc([N+](=O)[O-])ccc1N1CCOCC1 | 1 | -2 | -6 | -25 | 111* | -10 | 2 | 2
Cc1c(C(=O)OC2CCCC2)[nH]c2c1C(=O)CC(c1ccco1)C2 (stereo unspecified) | 37 | -1 | -3 | 19 | 14 | 34 | / | /
COc1cccc(/C=C2/C(=O)NN(c3ccccc3)C2=O)c1 | -2 | 3 | -1 | 4 | -4 | -6 | / | /
N#CCSc1nnc(-c2ccc(F)cc2)n1N | -2 | -1 | -4 | 3 | 92* | -1 | 5 | 4
O=C(COC(=O)/C=C/c1cccc(C(F)(F)F)c1)NC(=O)NCc1ccccc1 | -1 | 0 | -5 | 4 | 3 | -10 | / | /
CC(=O)OCCn1c2nc(=O)[nH]c(=O)c-2nc2cc(C)c(C)cc21 | -20 | -201 | -3 | -63 | 192* | 1 | 140* | 134*
O=C(Nc1cccc(Oc2ccc(C(=O)O)c(C(=O)O)c2)c1)c1ccc(-c2ccccc2)cc1 | 8 | 35 | 17 | 22 | 53* | 20 | 15 | -1
COc1ccc(Nc2ccc(OC)cc2)cc1 | 9 | 10 | 18 | 20 | 56* | -10 | 3 | 1
Cc1ccc(N=C2NC(=O)/C(=C/C=C/c3ccco3)S2)cc1 | 6 | 6 | 34* | 11 | 87* | 34 | 2 | 4
Nc1nnnn1/N=C/c1ccccc1OCc1ccc(Cl)cc1Cl | 1 | -3 | -7 | 0 | 52* | -6 | 7 | 5
Cc1nn(CCC(=O)N2CCN(S(=O)(=O)c3ccccc3)CC2)c(C)c1C | -2 | -3 | 0 | -3 | 1 | -5 | / | /
CCOc1ccc(C(Nc2cccnc2)c2cc(Cl)c3cccnc3c2O)cc1 (stereo unspecified) | 4 | 0 | 16 | -2 | -12 | -12 | / | /
CC(=O)c1ccc(NC(=O)CSc2ccc(-c3ccc(-n4cccn4)cc3)nn2)cc1 | 4 | 4 | -2 | 6 | 71* | -5 | 3 | 0
COCCn1nnnc1CN1CCC(Cc2ccccc2)CC1 | -2 | -1 | 1 | 0 | 1 | -3 | / | /
Cc1c(CCC(=O)O)c(=O)oc2cc3oc4c(c3cc12)CCCC4 | 0 | -1 | -3 | 14 | 91* | -1 | 1 | 3
Cc1cc2ccccc2n2c(SCC(=O)Nc3ccc(S(=O)(=O)N4CCCCC4)cc3)nnc12 | 1 | -2 | 7 | 5 | 8 | -5 | / | /
SMILES | LMPTP inh | STEP block | NadD inh | SUMO1 PPI mod | DNMT1 block | Scp-1 inhibitor | DNMT1 inh conf | Beacon interf
Cc1ccc(S(=O)(=O)c2nnn3c2nc(N2CCOCC2)c2ccccc23)cc1C | 1 | 2 | 0 | -40 | -2 | 1 | / | /
Cc1ccc2cc3cc(C(=O)NCc4ccc5c(c4)OCO5)oc3nc2c1 | 8 | 2 | -3 | -1 | 54* | 9 | 0 | -8
CCC(=O)N1CCc2cc(S(=O)(=O)CCC(=O)Nc3cccc(C)n3)ccc21 | -4 | 4 | 1 | 3 | 0 | 4 | / | /
O=C(N=Nc1c(O)n(Cc2ccccc2)c2ccccc12)c1cc2ccccc2cc1O | 12 | 3 | 40* | -6 | 82* | 37 | 2 | -8
O=C(CNC(=O)c1ccco1)NCC(=O)OCc1ccc(Cl)cc1Cl | -1 | 0 | -4 | 6 | 66* | -7 | 1 | 5
O=C(COc1ccc(Br)cc1)Nc1ccc(N2CCOCC2)cc1N1CCOCC1 | 0 | 1 | 1 | 25 | 55* | 0 | 5 | 5
COC(=O)c1ccc(-c2nc3cc(Cl)c(N)cc3s2)cc1 | -1 | -2 | 8 | 1 | 56* | -4 | 1 | 7
O=CN/N=C/c1c(O)ccc2ccccc12 | -2 | -5 | -3 | -20 | 11 | -8 | / | /
O=[N+]([O-])c1ccc(-c2cn(-c3ccc(Cl)cc3)cn2)cc1 | 15 | 25 | 5 | 75* | 54* | / | 5 | 0
COc1ccc(S(=O)(=O)N2CCOCC2)cc1NC(=O)COc1ccc2c(C)cc(=O)oc2c1 | 1 | 0 | -1 | 3 | -1 | -3 | / | /
CC(C)Cn1c(N)c(C(=O)NCC2CCCO2)c2nc3ccccc3nc21 (stereo unspecified) | 19 | 4 | 1 | 39 | 74* | -4 | 10 | 1
O=C(CCCCCn1c(=S)[nH]c2cc3c(cc2c1=O)OCO3)N1CCN(c2ccccc2)CC1 | 2 | 4 | 24 | 1 | 66* | -6 | -2 | -6
CCn1c(CC(=O)Nc2ccccc2)n[nH]c1=S | -4 | -4 | -2 | 2 | 82* | -12 | 6 | 7
O=C(COc1ccc(Cl)cc1Cl)NN=C1c2ccccc2-c2ccccc21 | 8 | 4 | 6 | 13 | 87* | -9 | 1 | 0
CC1NC(=O)NC1CCCCC(=O)O (stereo unspecified) | -1 | 0 | 0 | 3 | 6 | -3 | / | /
Cc1oncc1C(=O)N1CCCC(CO)(Cc2ccc(F)cc2F)C1 (stereo unspecified) | -1 | 0 | -3 | 10 | -1 | -8 | / | /
